# Data: ChEMBL document CHEMBL1143032, “The concise synthesis of chalcone, indanone and indenone analogues of combretastatin A4” (Bioorg Med Chem, 2007)
# What was measured:
# CA46 = test: Growth inhibition of CA46 cells; assay type: functional; conditions: Homo sapiens
# MCF7 = test: Growth inhibition of MCF7 cells after 48 hrs; assay type: functional; conditions: Homo sapiens, MCF7, 48 h
# [1] = Inhibition of bovine brain tubulin polymerization; set-up: species or system Bos taurus
# In short: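 Tubulin assembly assay. The parameter measured was inhibition of the extent of assembly.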
SMILES,GI50 (CA46) [µM],GI50 (MCF7) [µM],IC50 [1] [µM]
COc1ccc(-c2[nH]c3cc(OC)ccc3c2C(=O)c2cc(OC)c(OC)c(OC)c2)cc1,0.045,,
COc1ccc(/C=C(\C(=O)c2cc(OC)c(OC)c(OC)c2)c2ccc(OC)cc2)cc1,,> 1,6.6
COc1ccc(C2=C(C(=O)c3cc(OC)c(OC)c(OC)c3)C(=O)c3cc(OC)c(OC)c(OC)c32)cc1O,,,20
COc1ccc(C2=C(C(=O)c3cc(OC)c(O)c(OC)c3)c3cc(O)c(OC)cc3C2=O)cc1O,,,36
COc1ccc(/C=C(/C(=O)c2cc(OC)c(OC)c(OC)c2)c2ccc(OC)cc2)cc1,,> 1,2.5
COc1ccc(/C=C\c2cc(OC)c(OC)c(OC)c2)cc1O [COMBRETASTATIN A4],,0.026,
